Assay [1] has as its system Escherichia coli. Description: Antimicrobial activity against Escherichia coli 1949826 B-L isolated from patient with pyelonephritis assessed as >3-log reduction in urinary bacterial titer after 16 hrs. The class given is functional, Urine. The procedure, abridged: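 Patient urine was collected on day 3 of i.v. therapy (steady state) over 4-h intervals after infusion start, stored at –80°C, and sterile filtered. It was twofold serially diluted (1:0 to 1:131,072) in the patient's own pre-dose drug-free urine, inoculated to 1.0 x 10^6–9.5 x 10^6 CFU/ml, and incubated for 18 h at 37°C. Subcultures were grown on blood agar for 24 h. The UBT is the reciprocal of the highest dilution giving >99.9% kill.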

The subject of assay [2] is Escherichia coli. Description: Antimicrobial activity against Escherichia coli 1949825 B-K isolated from patient with pyelonephritis by Etest. The class given is functional.
Assay [3] relates to Escherichia coli. The assay can be described thus: Antimicrobial activity against Escherichia coli 1780063 B-A isolated from patient with pyelonephritis assessed as >3-log reduction in urinary bacterial titer after 24 hrs. In kind it is functional, Urine. The procedure, abridged: (§1)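 Urine was collected before dosing and on day 3 of i.v. therapy (steady state), in 4-h intervals from infusion start (0–4 to 20–24 h), stored at −80°C and sterile filtered. It was serially diluted twofold (1:0 to 1:131,072) in the patient's drug-free pre-dose urine. Microdilution used an inoculum of 1.0 x 10^6–9.5 x 10^6 CFU/ml, incubated 18 h at 37°C, then subcultured 24 h on blood agar. The endpoint was >99.9% kill, reported as reciprocal titer.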

The subject of assay [4] is Escherichia coli. The assay can be described thus: Antimicrobial activity against Escherichia coli 1949826 B-L isolated from patient with pyelonephritis by Etest. In kind it is functional.
Assay [5] concerns Escherichia coli. The assay can be described thus: Antimicrobial activity against Escherichia coli 1780063 B-A isolated from patient with pyelonephritis assessed as >3-log reduction in urinary bacterial titer after 16 hrs. The class given is functional, Urine. An outline of the steps:
as §1

In another assay the test system is Enterococcus faecalis. The assay can be described thus: Antimicrobial activity against Enterococcus faecalis 2215770 B-T isolated from patient with pyelonephritis by Etest. The class given is functional.
A short description of assay [6]: T>MIC in Prevotella spp.-infected patient at 250 to 1000 mg/kg administered every 8 hrs. The class given is functional. The settings on record: dose mg/kg 250-1000; pooled result: one value given for 10 cell lines, strains, targets or settings.
The test system of assay [7] is Serratia marcescens. Description: Antimicrobial activity against Serratia marcescens 2297260 B-U isolated from patient with pyelonephritis assessed as >3-log reduction in urinary bacterial titer after 4 hrs. The class given is functional, Urine.
In assay [8] the test system is Escherichia coli. The assay can be described thus: Antimicrobial activity against Escherichia coli 1821386 B-D isolated from patient with pyelonephritis assessed as >3-log reduction in urinary bacterial titer after 16 hrs. In kind it is functional, Urine. An outline of the steps:
(§2)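 Urine was collected on day 3 of i.v. therapy (steady state) over 4-h intervals from infusion start (0–4 to 20–24 h), stored at –80°C and sterile filtered. It was serially diluted twofold (1:0 up to 1:131,072) in the patient's own pre-dose drug-free urine. Microdilution used a final inoculum of 1.0 x 10^6 to 9.5 x 10^6 CFU/ml, incubated 18 h at 37°C in air. 10 µl was subcultured onto 5% blood Columbia agar for 24 h at 37°C. The bactericidal endpoint was >99.9% (>3-log) kill, reported as a reciprocal titer.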

Assay [9] has as its system Serratia marcescens. Description: Antimicrobial activity against Serratia marcescens 2297260 B-U isolated from patient with pyelonephritis assessed as >3-log reduction in urinary bacterial titer after 16 hrs. In kind it is functional, Urine.
Another assay has as its system Pseudomonas aeruginosa. The assay can be described thus: Antimicrobial activity against Pseudomonas aeruginosa 1821383 B-E isolated from patient with pyelonephritis assessed as >3-log reduction in urinary bacterial titer after 24 hrs. The class given is functional, Urine.
The test system of another assay is Staphylococcus aureus. Description: Antimicrobial activity against Staphylococcus aureus 1889640 A-Z isolated from patient with pyelonephritis assessed as >3-log reduction in urinary bacterial titer after 4 hrs. In kind it is functional, Urine.
Assay [10] has as its system Escherichia coli. Description: Antimicrobial activity against Escherichia coli 1780064 A-X isolated from patient with pyelonephritis assessed as >3-log reduction in urinary bacterial titer after 8 hrs. In kind it is functional, Urine. The procedure, abridged: as §2
Assay [11] has as its system Serratia marcescens. The assay can be described thus: Antimicrobial activity against Serratia marcescens 2297260 B-U isolated from patient with pyelonephritis assessed as >3-log reduction in urinary bacterial titer after 24 hrs. In kind it is functional, Urine.
Assay [12] relates to Escherichia coli. Description: Antimicrobial activity against Escherichia coli 1889647 B-H isolated from patient with pyelonephritis assessed as >3-log reduction in urinary bacterial titer after 16 hrs. The class given is functional, Urine. An outline of the steps:
as §2

In assay [13] the test system is Escherichia coli. Description: Antimicrobial activity against Escherichia coli 1655646 A-Y isolated from patient with pyelonephritis assessed as >3-log reduction in urinary bacterial titer after 24 hrs. In kind it is functional, Urine. An outline of the steps:
as §1

The subject of assay [14] is Staphylococcus epidermidis. Description: Antimicrobial activity against Staphylococcus epidermidis 1949822 B-J isolated from patient with pyelonephritis assessed as >3-log reduction in urinary bacterial titer after 12 hrs. The class given is functional, Urine.
The subject of assay [15] is Serratia marcescens. Description: Antimicrobial activity against Serratia marcescens 2297260 B-U isolated from patient with pyelonephritis assessed as >3-log reduction in urinary bacterial titer after 12 hrs. In kind it is functional, Urine.

In brackets after ≈: the same amount, converted by molar mass.

We go through 2 compounds from ChEMBL document CHEMBL1649151, “Urinary bactericidal activity of Doripenem versus that of levofloxacin in patients with complicated urinary tract infections or pyelonephritis” (Antimicrob Agents Chemother, 2009).

One may read the MIC as the smallest concentration in the dilution series that meets the test's criterion for growth inhibition. Read a high MIC as weaker potency.

As to `C[C@@H](O)[C@H]1C(=O)N2C(C(=O)O)=C(S[C@@H]3CN[C@H](CNS(N)(=O)=O)C3)[C@H](C)[C@H]12` [DORIPENEM], the urinary bactericidal titer with Escherichia coli [1] worked out at 32800; in the assay with Escherichia coli [3], 1024 reciprocal titer; in the assay with Escherichia coli [5], 1024 reciprocal titer. The MIC in the assay with Escherichia coli [2] was found to be 0.03 µg/mL (≈ 0.0713 µM); against Escherichia coli [4] it was 0.03 µg/mL (≈ 0.0713 µM); against Enterococcus faecalis, 0.25 µg/mL (≈ 0.595 µM). Besides, the “fT>MIC” value in assay [6] is on record as 35%.
Take `C[C@H]1COc2c(N3CCN(C)CC3)c(F)cc3c(=O)c(C(=O)O)cn1c23.C[C@H]1COc2c(N3CCN(C)CC3)c(F)cc3c(=O)c(C(=O)O)cn1c23.O` [LEVOFLOXACIN]: the urinary bactericidal titer worked out at 512 reciprocal titer in the assay with Serratia marcescens [7]; 4096 reciprocal titer with Escherichia coli [8]; 128 reciprocal titer in the assay with Serratia marcescens [9]; 16 reciprocal titer in the assay on Pseudomonas aeruginosa; 256 reciprocal titer with Staphylococcus aureus; 512 reciprocal titer in the assay on Escherichia coli [10]. Besides, the urinary bactericidal titer in the assay on Serratia marcescens [11] turned out to be 32 reciprocal titer; in the assay on Escherichia coli [12] it was 1024 reciprocal titer; in the assay on Escherichia coli [13], 256 reciprocal titer; in [14], 2 reciprocal titer; in the assay with Serratia marcescens [15] it was 128 reciprocal titer.
